# From ChEMBL document CHEMBL1136376, “Identification of 2-aminobenzimidazole dimers as antibacterial agents” (2003)
# Tests used:
# Type in all cases: functional
# Escherichia coli = experiment: Antibacterial activity against Escherichia coli
# Method in brief: (§1)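 Broth microdilution MIC run in duplicate. Overnight culture grown in appropriate medium was added to compound in 0.5% DMSO in water, giving about 10²–10³ CFU/well. Growth relative to a compound-free well was read as A595 after 20–24 h at 37 °C. MIC was reported as a range: complete inhibition at the upper concentration, viable cells at the lower. Strains: E. faecalis ATCC 29212, E. coli ATCC 25922, S. aureus ATCC 13709.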
# Staphylococcus aureus = experiment: Antibacterial activity against Staphylococcus aureus; method in brief: as §1
# Enterococcus faecalis = experiment: Antibacterial activity against Enterococcus faecalis; method in brief: as §1
# Streptococcus pyogenes = experiment: Antibacterial activity against Streptococcus pyogenes
Structure (SMILES),MIC (Escherichia coli),MIC (Staphylococcus aureus),MIC (Enterococcus faecalis),MIC (Streptococcus pyogenes)
COC(=O)c1ccc2c(c1)nc(N)n2CCCN(C)CCCn1c(N)nc2cc(C(=O)OC)ccc21,> 100 µM,> 100 µM,–,–
Cc1ccc2nc(N)n(CCCN(C)CCCn3c(N)nc4ccc(C)cc43)c2c1,> 100 µM,> 100 µM,–,–
Nc1nc2cc(Cl)c(Cl)cc2n1CCCOCCCn1c(N)nc2cc(Cl)c(Cl)cc21,> 100 µM,> 100 µM,–,–
CN(CCCn1c(N)nc2cc(C#N)ccc21)CCCn1c(N)nc2cc(C#N)ccc21,> 100 µM,> 100 µM,–,–
Nc1nc2cc(Cl)c(Cl)cc2n1CCCCCCCn1c(N)nc2cc(Cl)c(Cl)cc21,> 100 µM,> 100 µM,–,–
CN(CCCn1c(N)nc2cc(Br)ccc21)CCCn1c(N)nc2cc(Br)ccc21,> 100 µM,> 100 µM,–,–
COc1ccc2nc(N)n(CCCN(C)CCCn3c(N)nc4ccc(OC)cc43)c2c1,> 100 µM,> 100 µM,–,–

# More lines, now with the values ahead:
MIC (Escherichia coli),MIC (Staphylococcus aureus),MIC (Enterococcus faecalis),MIC (Streptococcus pyogenes),Structure (SMILES)
12 µM,6 µM,6 µM,6 µM,CN(CCCNc1nc2cc(Cl)c(Cl)cc2[nH]1)CCCNc1nc2cc(Cl)c(Cl)cc2[nH]1
25 µM,50 µM,25 µM,25 µM,CN(CCCn1c(N)nc2cc(C(F)(F)F)ccc21)CCCn1c(N)nc2cc(C(F)(F)F)ccc21
6 µM,12 µM,6 µM,6 µM,CN(CCCn1c(N)nc2cc(Cl)c(Cl)cc21)CCCn1c(N)nc2cc(Cl)c(Cl)cc21
100 µM,100 µM,–,–,CN(CCCn1c(N)nc2ccccc21)CCCn1c(N)nc2ccccc21
6 µM,12 µM,–,–,CN(CCn1c(N)nc2cc(Cl)c(Cl)cc21)CCn1c(N)nc2cc(Cl)c(Cl)cc21
100 µM,50 µM,–,–,CN(CCCn1cnc2cc(Cl)c(Cl)cc21)CCCn1cnc2cc(Cl)c(Cl)cc21
25 µM,12 µM,1.5 µM,6 µM,CN(CCNc1nc2cc(Cl)c(Cl)cc2[nH]1)CCNc1nc2cc(Cl)c(Cl)cc2[nH]1
50 µM,50 µM,50 µM,50 µM,CN(CCCn1c(N)nc2cc(Cl)ccc21)CCCn1c(N)nc2cc(Cl)ccc21
